Positions of bridges follow the written chain, without caps; N, C: chain ends. Residues, ends and D or L forms follow the SMILES beside them. *: point of attachment. Pentanoyl(2-Pr) = CCCC(CCC)C(=O)*
Tests used:
Assay type in all cases: functional
DU-145 [1] = assay: Cell cycle arrest in human DU145 cells assessed as accumulation of cells at G2 phase at 1.5 mM after 24 hrs by flow cytometry (reference value: 22.1 %)
DU-145 [2] = assay: Cell cycle arrest in human DU145 cells assessed as accumulation of cells at G1 phase at 1.5 mM after 24 hrs by flow cytometry (Rvb =64.7 %)
DU-145 [3] = assay: Cytotoxicity against human DU145 cells assessed viable cells at 1.5 mM after 72 hrs by CCK-8 assay (reference value: 100.00 +/- 2.47 %)
Procedure, shortened: (§1)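 DU-145 cells exposed 72 h to drug or drug equivalent at 0.5 mM or 1.5 mM. Viable cells read by CCK-8, absorbance 450 nm (630 nm reference). Viability % = treated viable cells / mean of untreated group (set 100%); reported as mean ± SEM; one-way ANOVA with Tukey test.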

DU-145 [4] = assay: Cytotoxicity against human DU145 cells assessed viable cells at 0.5 mM after 72 hrs by CCK-8 assay (reference value: 99.97 +/- 0.84 %); procedure, shortened: as §1

Row | Structure (SMILES) | Activity (DU-145 [1]) | Activity (DU-145 [2]) | Activity (DU-145 [3]) | Activity (DU-145 [4])
1 | CCCC(CCC)C(=O)NCC(=O)N[C@@H](Cc1ccccc1)C(=O)N[C@@H](CC(C)C)C(=O)NCC(=O)N[C@H]1CSSC[C@@H](C(N)=O)NC(=O)[C@H](CC(=O)O)NC(=O)[C@@H]2CCCN2C(=O)CNC(=O)[C@H](CCCCN)NC(=O)[C@H](CC(=O)O)NC(=O)CNC(=O)[C@H](CCCNC(=N)N)NC1=O ({Pentanoyl(2-Pr)}-GFLGCRGDKGPDC-NH2; disulfide 5-13) | 15.7% | 76.3% | 38.96% | 69.3%
2 | CCCC(CCC)C(=O)O [VALPROIC ACID] | 25.8% | 62.5% | 79.87% | 99.56%
3 | CC(C)C[C@H](NC(=O)[C@H](Cc1ccccc1)NC(=O)CN)C(=O)NCC(=O)N[C@H]1CSSC[C@@H](C(N)=O)NC(=O)[C@H](CC(=O)O)NC(=O)[C@@H]2CCCN2C(=O)CNC(=O)[C@H](CCCCN)NC(=O)[C@H](CC(=O)O)NC(=O)CNC(=O)[C@H](CCCNC(=N)N)NC1=O (H-GFLGCRGDKGPDC-NH2; disulfide 5-13) | 17.7% | 73.7% | 58.67% | 70.52%

Source: ChEMBL document CHEMBL3232877, “Synthesis and activity of tumor-homing peptide iRGD and histone deacetylase inhibitor valproic acid conjugate” (2014)
